Data on 1 molecule can be found in ChEMBL document CHEMBL3352115, “Discovery of APD334: Design of a Clinical Stage Functional Antagonist of the Sphingosine-1-phosphate-1 Receptor” (ACS Med Chem Lett, 2014).

Active and inactive are the calls of the source. No cut-off for these calls is given here.

Data set [1] concerns Canis familiaris. Description: Reduction in peripheral lymphocyte count in orally dosed dog measured after 24 hrs. In kind it is ADME, organism-based. To be noted: Canis lupus familiaris.
Data set [2] has as its target Sphingosine 1-phosphate receptor 1 (Macaca mulatta, UniProt H9EUW9). Description: Agonist activity at monkey S1P1 receptor assessed as cAMP accumulation by HTRF assay. The data set is classed as functional. A digest of the protocol:
(§1)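 HTRF cyclase (cAMP) functional assay at S1P1 of each species; EC50 taken as mean of three or more replicates; efficacy given as % agonism relative to S1P.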
Background: Cyclic AMP is a second messenger, typically raised through Gs and lowered through Gi signalling.

For data set [3], the system named is Mus musculus. Description: Reduction in inflammatory foci in C57Bl/6 mouse experimental autoimmune encephalomyelitis model of multiple sclerosis at 3 mg/kg dosed once daily beginning on day 18 and continued to day 37 by immunofluorescent staining method. The data set is classed as functional, organism-based. Also on record: dose 3 mg/kg. A digest of the protocol: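 Therapeutic EAE in female C57Bl/6 mice, dosing from day 18; spinal cord and brain collected day 37; cerebellum sections immunostained for CD45 and CD3 with DAPI counterstain; inflammatory foci and infiltrating lymphocytes assessed.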

Data set [4] has as its target Voltage-gated inwardly rectifying potassium channel KCNH2 (Homo sapiens, UniProt Q12809). Description: Displacement of [3H]astemizole from human ERG. A digest of the protocol:
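hERG interaction assessed by [³H]-astemizole binding displacement.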
For orientation: In a radioligand displacement assay an active substance lowers the binding of a labelled ligand.

For data set [5], the target named is Sphingosine 1-phosphate receptor 5 (Homo sapiens) (UniProt Q9H228). Description: Agonist activity at human S1P5 receptor by beta-arrestin recruitment assay relative to S1P. In general terms: Arrestin recruitment assays detect the binding of arrestin to an activated receptor.
Data set [6] deals with Rattus norvegicus. Description: Effect on respiratory function in Sprague-Dawley rat up to 350 mg/kg. The data set is classed as ADME, organism-based. Also on record: dose 350 mg/kg. To be noted: in vivo. A digest of the protocol: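 CNS (neurobehavioral) and respiratory safety studies in SD rats, doses up to 350 mg/kg.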
Data set [7] has as its target Sphingosine 1-phosphate receptor 1 (Mus musculus) (UniProt O08530). Description: Agonist activity at mouse S1P1 receptor assessed as cAMP accumulation by HTRF assay relative to S1P. In kind it is functional. A digest of the protocol: as §1
Data set [8] can be described thus: Tmax in mouse at 1 mg/kg, iv or 1 mg/kg, po. The data set is classed as ADME, organism-based. To be noted: in vivo.
The target in data set [9] is Cytochrome P450 2C19 (Homo sapiens, UniProt P33261). Description: Inhibition of CYP2C19 (unknown origin). In kind it is ADME.
Data set [10] concerns Mus musculus. Description: Reduction in peripheral lymphocyte count in orally dosed mouse measured after 24 hrs. In kind it is ADME, organism-based.
Data set [11] addresses Sphingosine 1-phosphate receptor 2 (Homo sapiens, UniProt O95136). Description: Agonist activity at human S1P2 receptor by beta-arrestin recruitment assay.
The target of data set [12] is Cytochrome P450 2C9 (Homo sapiens, UniProt P11712). Description: Inhibition of CYP2C9 (unknown origin). The data set is classed as ADME.
The target of data set [13] is Sphingosine 1-phosphate receptor 1 (Mus musculus, UniProt O08530). Description: Agonist activity at mouse S1P1 receptor assessed as cAMP accumulation by HTRF assay. The data set is classed as functional. A digest of the protocol:
as §1

Sphingosine 1-phosphate receptor 1 (Mus musculus, UniProt O08530), sequence (O08530 whole entry): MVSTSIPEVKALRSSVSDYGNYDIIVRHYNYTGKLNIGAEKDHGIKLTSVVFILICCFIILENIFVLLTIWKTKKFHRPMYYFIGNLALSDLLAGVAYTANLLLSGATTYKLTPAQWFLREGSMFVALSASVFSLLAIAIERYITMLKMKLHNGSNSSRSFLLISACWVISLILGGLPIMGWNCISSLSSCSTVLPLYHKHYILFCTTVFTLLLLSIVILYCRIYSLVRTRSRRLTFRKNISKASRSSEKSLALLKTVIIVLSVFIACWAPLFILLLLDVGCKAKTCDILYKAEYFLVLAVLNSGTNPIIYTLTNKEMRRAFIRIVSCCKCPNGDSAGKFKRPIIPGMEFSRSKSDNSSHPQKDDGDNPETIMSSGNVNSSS
Sphingosine 1-phosphate receptor 1 (Mus musculus), sequence (O08530 whole entry): as above
Sphingosine 1-phosphate receptor 5 (Homo sapiens), sequence (Q9H228 whole entry): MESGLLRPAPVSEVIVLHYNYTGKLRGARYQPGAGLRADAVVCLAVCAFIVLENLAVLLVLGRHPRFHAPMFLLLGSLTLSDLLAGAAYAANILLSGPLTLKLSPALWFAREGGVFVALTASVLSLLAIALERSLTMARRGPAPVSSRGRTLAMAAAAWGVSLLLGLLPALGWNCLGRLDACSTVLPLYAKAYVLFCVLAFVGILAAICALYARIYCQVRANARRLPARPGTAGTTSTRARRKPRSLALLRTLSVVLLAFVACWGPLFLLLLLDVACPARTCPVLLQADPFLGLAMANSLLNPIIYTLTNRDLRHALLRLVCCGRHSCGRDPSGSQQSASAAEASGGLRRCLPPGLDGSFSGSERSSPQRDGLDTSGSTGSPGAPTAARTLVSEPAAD
Sphingosine 1-phosphate receptor 1 (Macaca mulatta, UniProt H9EUW9), sequence (H9EUW9 whole entry): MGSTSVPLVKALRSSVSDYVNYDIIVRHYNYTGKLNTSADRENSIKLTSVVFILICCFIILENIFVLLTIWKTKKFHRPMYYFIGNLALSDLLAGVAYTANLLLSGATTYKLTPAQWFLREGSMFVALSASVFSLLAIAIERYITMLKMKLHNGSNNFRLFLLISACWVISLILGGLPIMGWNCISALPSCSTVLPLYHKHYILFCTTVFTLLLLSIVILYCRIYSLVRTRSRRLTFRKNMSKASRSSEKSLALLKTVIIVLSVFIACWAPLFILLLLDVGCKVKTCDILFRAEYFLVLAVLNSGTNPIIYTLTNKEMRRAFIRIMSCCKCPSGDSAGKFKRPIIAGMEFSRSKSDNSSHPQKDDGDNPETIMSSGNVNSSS
Voltage-gated inwardly rectifying potassium channel KCNH2, sequence (Q12809 whole entry): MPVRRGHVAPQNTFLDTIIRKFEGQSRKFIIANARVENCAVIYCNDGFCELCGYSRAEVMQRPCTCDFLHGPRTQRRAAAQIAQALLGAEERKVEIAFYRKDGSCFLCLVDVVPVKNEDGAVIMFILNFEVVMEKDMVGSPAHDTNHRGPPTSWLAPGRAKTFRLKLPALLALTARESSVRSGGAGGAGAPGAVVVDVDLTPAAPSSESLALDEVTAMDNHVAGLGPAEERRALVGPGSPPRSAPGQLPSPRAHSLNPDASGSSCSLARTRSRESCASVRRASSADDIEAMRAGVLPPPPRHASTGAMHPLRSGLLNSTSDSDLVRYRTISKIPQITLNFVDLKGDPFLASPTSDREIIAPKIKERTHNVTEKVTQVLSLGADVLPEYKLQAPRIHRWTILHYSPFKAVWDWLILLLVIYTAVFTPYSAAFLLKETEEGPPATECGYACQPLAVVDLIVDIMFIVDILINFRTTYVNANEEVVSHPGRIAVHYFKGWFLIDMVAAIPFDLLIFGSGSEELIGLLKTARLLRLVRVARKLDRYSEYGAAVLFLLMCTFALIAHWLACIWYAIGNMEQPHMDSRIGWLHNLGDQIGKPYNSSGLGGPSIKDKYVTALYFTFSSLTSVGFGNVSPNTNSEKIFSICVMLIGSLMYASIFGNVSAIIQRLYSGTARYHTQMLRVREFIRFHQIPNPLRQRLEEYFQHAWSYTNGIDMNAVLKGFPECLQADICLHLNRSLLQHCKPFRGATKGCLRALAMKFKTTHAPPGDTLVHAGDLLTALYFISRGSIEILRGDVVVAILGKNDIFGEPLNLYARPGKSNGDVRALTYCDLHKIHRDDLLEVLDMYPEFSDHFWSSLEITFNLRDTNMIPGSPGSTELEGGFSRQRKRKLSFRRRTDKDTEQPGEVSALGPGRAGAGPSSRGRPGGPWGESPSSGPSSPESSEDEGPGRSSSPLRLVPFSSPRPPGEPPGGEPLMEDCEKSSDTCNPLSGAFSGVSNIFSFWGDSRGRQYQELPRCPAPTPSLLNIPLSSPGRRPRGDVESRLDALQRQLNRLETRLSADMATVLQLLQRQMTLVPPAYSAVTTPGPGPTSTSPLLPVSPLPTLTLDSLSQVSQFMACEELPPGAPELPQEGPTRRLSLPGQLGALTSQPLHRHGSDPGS
Cytochrome P450 2C9, sequence (P11712 whole entry): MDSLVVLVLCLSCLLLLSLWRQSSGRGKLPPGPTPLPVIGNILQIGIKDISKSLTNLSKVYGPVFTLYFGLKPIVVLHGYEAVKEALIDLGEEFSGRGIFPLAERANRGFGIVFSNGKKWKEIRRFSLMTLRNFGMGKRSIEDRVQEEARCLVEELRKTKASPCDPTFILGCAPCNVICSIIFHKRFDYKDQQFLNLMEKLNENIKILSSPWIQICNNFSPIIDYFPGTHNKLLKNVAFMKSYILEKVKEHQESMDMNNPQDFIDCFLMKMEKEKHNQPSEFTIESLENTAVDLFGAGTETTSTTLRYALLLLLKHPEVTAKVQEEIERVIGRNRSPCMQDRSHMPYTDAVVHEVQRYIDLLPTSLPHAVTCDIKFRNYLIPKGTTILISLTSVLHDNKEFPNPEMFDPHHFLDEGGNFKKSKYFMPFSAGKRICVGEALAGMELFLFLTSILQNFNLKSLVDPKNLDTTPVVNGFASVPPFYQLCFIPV
Sphingosine 1-phosphate receptor 2, sequence (O95136 whole entry): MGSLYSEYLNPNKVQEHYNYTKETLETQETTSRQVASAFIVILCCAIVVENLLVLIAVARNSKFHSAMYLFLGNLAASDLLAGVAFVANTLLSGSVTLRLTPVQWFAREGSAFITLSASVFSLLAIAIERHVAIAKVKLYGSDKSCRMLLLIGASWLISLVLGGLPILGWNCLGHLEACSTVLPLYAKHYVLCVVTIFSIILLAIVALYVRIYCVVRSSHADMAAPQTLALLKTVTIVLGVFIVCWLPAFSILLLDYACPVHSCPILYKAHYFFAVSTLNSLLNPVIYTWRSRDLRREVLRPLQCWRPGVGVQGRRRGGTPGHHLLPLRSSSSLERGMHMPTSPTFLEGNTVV
Cytochrome P450 2C19, sequence (P33261 whole entry): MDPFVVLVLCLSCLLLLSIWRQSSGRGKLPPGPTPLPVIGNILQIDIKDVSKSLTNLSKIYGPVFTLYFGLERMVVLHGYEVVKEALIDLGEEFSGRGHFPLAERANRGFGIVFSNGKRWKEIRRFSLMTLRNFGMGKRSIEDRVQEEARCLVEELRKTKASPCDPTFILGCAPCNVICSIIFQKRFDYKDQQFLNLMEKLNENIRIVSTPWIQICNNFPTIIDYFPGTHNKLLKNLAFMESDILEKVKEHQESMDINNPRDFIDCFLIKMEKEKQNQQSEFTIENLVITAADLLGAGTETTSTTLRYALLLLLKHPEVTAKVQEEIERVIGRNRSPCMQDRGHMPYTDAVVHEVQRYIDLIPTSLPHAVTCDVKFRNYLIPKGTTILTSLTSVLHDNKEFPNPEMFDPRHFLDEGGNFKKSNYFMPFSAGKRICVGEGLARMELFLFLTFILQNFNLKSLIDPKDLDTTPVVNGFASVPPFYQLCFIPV

`O=C(O)C[C@H]1CCc2c1[nH]c1ccc(OCc3ccc(C4CCCC4)c(C(F)(F)F)c3)cc21` [ETRASIMOD]: the IC50 (commonly the concentration that gives 50% inhibition) is 58 nM in data set [1]; more than 30 µM in data set [4]; more than 50 µM in [9]; 101 nM in data set [10]; more than 50 µM in [12]. Further, the figures for the concentration for a half-maximal effect (EC50) in data set [2], in data set [11] and in data set [13] were 0.32 nM, more than 10 µM and 0.44 nM, respectively. Moreover, the result in data set [3] was Active. Further, the Emax (commonly the greatest response seen or fitted, relative to the assay's reference) turned out to be 73% in data set [5] and 95% in data set [7]. Also, in data set [6], the Activity entry is on record as “Non-toxic”. Besides, the Tmax (in general, the time from dosing to the highest level) in data set [8] stood at 8 h.
